Experimental data taken from ChEMBL document CHEMBL4834447, “A gemcitabine-based conjugate with enhanced antitumor efficacy by suppressing HIF-1α expression under hypoxia” (Bioorg Med Chem, 2021).
pIC50: −log10 of the molar value. Calls of active or inactive are those of the source. The calls are words filed in the database; no cut-off is given here.

Tests used:
A549 [1] = test: Cytotoxicity against human A549 cells assessed as reduction in cell viability incubated for 72 hrs by MTT assay; format: functional, cell-based; conditions: A549, 72 h
Method in brief: (§1)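 In the MTT assay, logarithmic-phase cells were seeded at about 5 × 10⁴ cells/mL and preincubated 12 h. Cells were then exposed for 72 h at 37 °C under normoxia (20% O₂, 5% CO₂) to seven final concentrations, 1.25–80 μmol/L, diluted from DMSO stock. MTT (5 mg/mL) was added for 4 h, formazan was dissolved in DMSO, and absorbance was read at 570/630 nm. IC50 was calculated by the Bliss method; values are mean ± SD of three independent runs in duplicate.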

A2780 [2] = test: Cytotoxicity against human A2780 cells assessed as reduction in cell viability incubated for 72 hrs in hypoxic condition by MTT assay; format: functional, cell-based; conditions: A2780, 72 h
Method in brief: (§2)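 For the hypoxic MTT assay, cells were seeded at about 5 × 10⁴ cells/mL and preincubated 12 h under hypoxia (1% O₂, 5% CO₂, 94% N₂). They were then treated for 72 h at 37 °C with final concentrations of 1.25–80 μmol/L. MTT was added for 4 h and absorbance read at 570/630 nm. IC50 was obtained by the Bliss method; tests were repeated three times.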

L02 [3] = test: Cytotoxicity against human L02 cells assessed as reduction in cell viability incubated for 72 hrs by MTT assay; format: cell-based; conditions: L02, 72 h; method in brief: as §1
MCF7 [4] = test: Cytotoxicity against human MCF7 cells assessed as reduction in cell viability incubated for 72 hrs by MTT assay; format: functional, cell-based; conditions: MCF7, 72 h; method in brief: as §1
[5] = (§3) Downregulation of HIF-1alpha in human A2780 cells at 1 uM incubated for 24 hrs in hypoxia condition by Western blot analysis relative to control; format: functional
Method in brief: (§4)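 A2780 cells were treated at the indicated concentrations for 24 h under hypoxia. They were lysed in Tris-Cl pH 6.8 buffer with SDS, glycerol, β-mercaptoethanol, PMSF and aprotinin, then centrifuged at 13000 rpm for 20 min at 4 °C. Proteins were resolved by SDS-PAGE and transferred to PVDF. Blots were probed for HIF-1α, p53 and GAPDH, with secondary antibody at 1:2000 for 1 h, and detected by chemiluminescence.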

L02 [6] = test: Cytotoxicity against human L02 cells assessed as reduction in cell viability incubated for 72 hrs in hypoxic condition by MTT assay; format: cell-based; conditions: L02, 72 h
A2780 [7] = test: Upregulation of p53 in human A2780 cells at 0.1 to 1 uM incubated for 24 hrs in hypoxia condition by Western blot analysis; format: functional, cell-based; conditions: dose 0.1-1 µM; method in brief: as §4
A549 [8] = test: Cytotoxicity against human A549 cells assessed as reduction in cell viability incubated for 72 hrs in hypoxic condition by MTT assay; format: functional, cell-based; conditions: A549, 72 h; method in brief: as §2
A2780 [9] = test: Cytotoxicity against human A2780 cells assessed as reduction in cell viability incubated for 72 hrs by MTT assay; format: functional, cell-based; conditions: A2780, 72 h; method in brief: as §1
A2780 [10] = test: Induction of apoptosis in human A2780 cells assessed as late apoptotic cells at 0.5 uM incubated for 72 hrs in hypoxic condition by annexin-V-FITC and PI staining based flow cytometry analysis (reference value: 6.17 %); format: functional
A2780 [11] = test: Induction of apoptosis in human A2780 cells assessed as early apoptotic cells at 0.5 uM incubated for 72 hrs by annexin-V-FITC and PI staining based flow cytometry analysis (reference value: 5.35 %); format: functional
[12] = Toxicity in BALB/c mouse xenografted with human A2780 cells assessed as effect on body weight at 125 mg/kg, iv administered for 28 days and measured on day 28; format: organism-based; conditions: in vivo, 672 h, time 28 day
Method in brief: (§5)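 The A2780 subcutaneous xenograft was set up in female BALB/c nude mice. Weekly i.v. tail-vein dosing ran for 4 weeks, starting at 100–150 mm³ tumor size (5 mice/group), with DMF:Tween 80:5% dextrose (10:2:88) as the formulation and a 5% dextrose vehicle control. Body weight was recorded every three days over 28 days.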

A2780 [13] = test: Induction of apoptosis in human A2780 cells assessed as viable cells at 0.5 uM incubated for 72 hrs by annexin-V-FITC and PI staining based flow cytometry analysis (reference value: 91.95 %); format: functional; conditions: read-out: Activity
A2780 [14] = test: Antitumor activity against human A2780 cells xenografted in BALB/c mouse assessed as reduction in tumor growth at 125 mg/kg, iv administered for 28 days and measured on day 28 relative to control; format: functional; conditions: 672 h, time 28 day, read-out: TGI
Method in brief: (§6)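 Female BALB/c nude mice, 5 weeks old, were implanted subcutaneously in the right armpit with 10⁷ A2780 cells in 0.1 mL PBS. At 100–150 mm³ (day 19) mice were randomized (5/group) and dosed by tail-vein injection once weekly for 4 weeks. GEM-5 was given in DMF:Tween 80:5% dextrose (10:2:88); vehicle controls received 5% dextrose. Volume was measured by caliper (V = AB²/2) every 3 days. Tumors were weighed after sacrifice, giving the tumor inhibitory rate.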

A2780 [15] = test: Induction of cell cycle arrest in human A2780 cells assessed as G2/M phase at 0.5 uM incubated for 24 hrs in hypoxic condition by PI staining based flow cytometry analysis (reference value: 8.38 %)
A2780 [16] = test: Antitumor activity against human A2780 cells xenografted in BALB/c mouse assessed as reduction in tumor volume at 125 mg/kg, iv administered for 28 days and measured on day 28 relative to control; format: functional; set-up: scale not given: the % may be the effect or the level left; conditions: time 28 day; method in brief: as §6
A2780 [17] = test: Induction of cell cycle arrest in human A2780 cells assessed as G1 phase at 0.5 uM incubated for 24 hrs in hypoxic condition by PI staining based flow cytometry analysis (reference value: 56.83 %)
A2780 [18] = test: as §3; format: functional; method in brief: as §4
A2780 [19] = test: Induction of cell cycle arrest in human A2780 cells assessed as G1 phase at 0.5 uM incubated for 24 hrs by PI staining based flow cytometry analysis (reference value: 75.23 %)
A2780 [20] = test: Induction of cell cycle arrest in human A2780 cells assessed as G2/M phase at 0.5 uM incubated for 24 hrs by PI staining based flow cytometry analysis (reference value: 4.66 %)
A2780 [21] = test: Induction of apoptosis in human A2780 cells assessed as late apoptotic cells at 0.5 uM incubated for 72 hrs by annexin-V-FITC and PI staining based flow cytometry analysis (reference value: 1.71 %); format: functional
A2780 [22] = test: Induction of apoptosis in human A2780 cells assessed as early apoptotic cells at 0.5 uM incubated for 72 hrs in hypoxic condition by annexin-V-FITC and PI staining based flow cytometry analysis (reference value: 9.74 %); format: functional
A2780 [23] = test: Induction of cell cycle arrest in human A2780 cells assessed as S phase at 0.5 uM incubated for 24 hrs by PI staining based flow cytometry analysis (reference value: 20.11 %)
A2780 [24] = test: Induction of apoptosis in human A2780 cells assessed as necrotic cells at 0.5 uM incubated for 72 hrs in hypoxic condition by annexin-V-FITC and PI staining based flow cytometry analysis (reference value: 3.04 %); format: functional
A2780 [25] = test: Induction of apoptosis in human A2780 cells assessed as viable cells at 0.5 uM incubated for 72 hrs in hypoxic condition by annexin-V-FITC and PI staining based flow cytometry analysis (reference value: 81.05 %); format: functional; conditions: read-out: Activity
A2780 [26] = test: Induction of cell cycle arrest in human A2780 cells assessed as S phase at 0.5 uM incubated for 24 hrs in hypoxic condition by PI staining based flow cytometry analysis (reference value: 34.79 %)
A2780 [27] = test: Induction of apoptosis in human A2780 cells assessed as necrotic cells at 0.5 uM incubated for 72 hrs by annexin-V-FITC and PI staining based flow cytometry analysis (reference value: 0.98 %); format: functional
A2780 [28] = test: Downregulation of HIF-1alpha in human A2780 cells incubated for 24 hrs in hypoxia condition by Western blot analysis; format: functional, cell-based; conditions: dose 0.1-1 µM; method in brief: as §4
A2780 [29] = test: Potency index, ratio of IC50 of GEM to IC50 of compound for cytotoxicity against human A2780 cells assessed as reduction in cell viability incubated for 72 hrs by MTT assay; format: functional
Method in brief: (§7)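 The fold value is the IC50 of gemcitabine divided by the compound's IC50. Both IC50s come from 72 h normoxic MTT assays (1.25–80 μmol/L, Bliss method, three independent runs).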

A2780 [30] = test: Antitumor activity against human A2780 cells xenografted in BALB/c mouse assessed as reduction in tumor hypoxia at 271 mg/kg, iv administered for 28 days and measured on day 28 by DAPI staining based confocal microscopic analysis; format: functional, organism-based; conditions: time 28.0 day
Method in brief: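 Tumor sections from the weekly i.v.-dosed A2780 xenograft mice were stained for hypoxia with the pimonidazole kit. This used FITC anti-pimonidazole antibody (1:100) plus HRP rabbit anti-FITC secondary (1:100), with DAPI for nuclei. Green hypoxic areas were imaged by confocal microscopy. Three independent experiments were run.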

MCF7 [31] = test: Potency index, ratio of IC50 of GEM to IC50 of compound for cytotoxicity against human MCF7 cells assessed as reduction in cell viability incubated for 72 hrs by MTT assay; format: functional; method in brief: as §7
[32] = Toxicity in BALB/c mouse xenografted with human A2780 cells assessed as effect on body weight at 271 mg/kg, iv administered for 28 days and measured on day 28; format: organism-based; conditions: in vivo, 672 h, time 28 day; method in brief: as §5
A549 [33] = test: Potency index, ratio of IC50 of GEM to IC50 of compound for cytotoxicity against human A549 cells assessed as reduction in cell viability incubated for 72 hrs by MTT assay; format: functional; method in brief: as §7
A2780 [34] = test: Antitumor activity against human A2780 cells xenografted in BALB/c mouse assessed as reduction in tumor volume at 271 mg/kg, iv administered for 28 days and measured on day 28 relative to control; format: functional; set-up: scale not given: the % may be the effect or the level left; conditions: time 28 day; method in brief: as §6
A2780 [35] = test: Antitumor activity against human A2780 cells xenografted in BALB/c mouse assessed as reduction in tumor growth at 271 mg/kg, iv administered for 28 days and measured on day 28 relative to control; format: functional; conditions: 672 h, time 28 day, read-out: TGI; method in brief: as §6

| Compound | pIC50 (A549 [1]) | pIC50 (A2780 [2]) | pIC50 (L02 [3]) | pIC50 (MCF7 [4]) | pIC50 (L02 [6]) | Activity (A2780 [7]) | pIC50 (A549 [8]) | pIC50 (A2780 [9]) | Activity (A2780 [10]) | Activity (A2780 [11]) | Activity [12] | viability at 0.5 µM (A2780 [13]) | inhibition in vivo at 125 mg/kg (A2780 [14]) | Activity (A2780 [15]) | Activity (A2780 [16]) | Activity (A2780 [17]) | Activity (A2780 [19]) | Activity (A2780 [20]) | Activity (A2780 [21]) | Activity (A2780 [22]) | other results |
| --- | --- | --- | --- | --- | --- | --- | --- | --- | --- | --- | --- | --- | --- | --- | --- | --- | --- | --- | --- | --- | --- |
| OCc1ccc(-c2nn(Cc3ccccc3)c3ccccc23)o1 | < 4.10 | 4.69 | < 4.10 | < 4.10 | 4.58 | inactive | 4.59 | < 4.10 | – | – | – | – | – | – | – | – | – | – | – | – | Activity [5]: 50% |
| Cl.Nc1ccn([C@@H]2O[C@H](CO)[C@@H](O)C2(F)F)c(=O)n1 [GEMCITABINE HYDROCHLORIDE] | 5.64 | 5.86 | 4.93 | 5.20 | 5.35 | Dose-Dependent Effect | 4.83 | 5.90 | 19.51% | 5.02% | Non-Toxic | 51.6% | 69.7% | 2.7% | 29.37% | 37.21% | 42.51% | 5.95% | 34.42% | 25% | Activity (A2780 [18]): inactive; Activity (A2780 [23]): 51.54%; Activity (A2780 [24]): 2.44%; viability at 0.5 µM (A2780 [25]): 53%; Activity (A2780 [26]): 60.08%; Activity (A2780 [27]): 8.98% |
| Nc1ccn([C@@H]2O[C@H](COC(=O)CCC(=O)OCc3ccc(-c4nn(Cc5ccccc5)c5ccccc45)o3)[C@@H](O)C2(F)F)c(=O)n1 | 6.43 | 7.52 | 5.35 | 5.59 | 5.52 | Dose-Dependent Effect | 5.52 | 6.89 | 32.41% | 3.85% | Non-Toxic | 35.2% | 55.1% | 7.99% | 46.09% | 19.37% | 17.74% | 19.24% | 48.82% | 48.48% | Activity (A2780 [28]): Dose-Dependent Effect; Ratio IC50 (A2780 [29]): 9.6; Activity (A2780 [30]): Active; Ratio IC50 (MCF7 [31]): 2.4; Activity [32]: Non-Toxic; Ratio IC50 (A549 [33]): 6.2; Activity (A2780 [34]): 36.61%; Activity (A2780 [23]): 63.02%; Activity (A2780 [24]): 1.13%; viability at 0.5 µM (A2780 [25]): 18%; inhibition in vivo at 271 mg/kg (A2780 [35]): 64.6%; Activity (A2780 [26]): 72.64%; Activity (A2780 [27]): 12.08% |
